The source of these data is ChEMBL document CHEMBL1155297, “Synthesis, antimicrobial and antioxidant activities of substituted pyrazoles, isoxazoles, pyrimidine and thioxopyrimidine derivatives” (2009).

Common to all, as to type: functional
Assay [1] concerns Staphylococcus aureus. Nature of the assay: Antibacterial activity against Staphylococcus aureus NCIM 5021 at 200 ug/disk after 24 hrs by agar disk diffusion method. To be noted: NCIM 5021, 24 h, read-out: IZ. An outline of the steps:
(§1)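 Agar disc diffusion on nutrient agar plates pre-inoculated with each bacterium. Sterile 6 mm filter-paper discs were moistened with compound in DMSO at the stated per-disc amount. Plates were incubated at 37 °C, and the growth-inhibition zone diameter was read after 24 h. Each determination was run in triplicate, and the mean of three independent readings is reported.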
(A growth-free zone around the sample is the usual read-out of agar diffusion tests.)

For assay [2], the system named is Proteus vulgaris. Description: Antibacterial activity against Proteus vulgaris NCIM 2027 at 100 ug/disk after 24 hrs by agar disk diffusion method. To be noted: NCIM 2027, 24 h, read-out: IZ. In outline:
as §1

For assay [3], the system named is Curvularia lunata. Description: Antifungal activity against Curvularia lunata NCIM 716 at 200 ug/disk after 48 hrs by agar disk diffusion method. To be noted: NCIM 716, 48 h, read-out: IZ. In outline: (§2)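 Fungal disc diffusion on nutrient agar plates pre-inoculated with each fungus. 6 mm sterile paper discs carried the compound in DMSO at the stated amount per disc. Plates were held at 37 °C, and inhibition-zone diameter was measured after 48 h. Values are the mean of three independent triplicate readings.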

In assay [4] the test system is Klebsiella pneumoniae. Description: Antibacterial activity against Klebsiella pneumoniae NCIM 2957 at 100 ug/disk after 24 hrs by agar disk diffusion method. To be noted: NCIM 2957, 24 h, read-out: IZ. An outline of the steps: as §1
Assay [5] concerns Bacillus subtilis. Nature of the assay: Antibacterial activity against Bacillus subtilis NCIM 2063 at 100 ug/disk after 24 hrs by agar disk diffusion method. As to conditions: NCIM 2063, 24 h, read-out: IZ. An outline of the steps:
as §1

Assay [6] in a line: Antioxidant activity assessed as nitric oxide production at 100 uM after 120 mins by Griess reagent method. In outline: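 Nitric oxide assay with Griess read-out. At intervals, 0.5 ml of incubation solution was mixed with 0.5 ml Griess reagent (1% sulfanilamide, 0.1% N-naphthylethylenediamine dihydrochloride, 2% o-phosphoric acid in water). The control received an equal amount of solvent and was handled identically.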
(In general: Nitrite, measured by Griess reagent, commonly stands in for NO production.)

Assay [7] relates to Fusarium solani. Description: Antifungal activity against Fusarium solani NCIM 1330 at 100 ug/disk after 48 hrs by agar disk diffusion method. To be noted: NCIM 1330, 48 h, read-out: IZ. In outline: as §2
Assay [8] deals with Curvularia lunata. Description: Antifungal activity against Curvularia lunata NCIM 716 at 100 ug/disk after 48 hrs by agar disk diffusion method. To be noted: NCIM 716, 48 h, read-out: IZ. An outline of the steps: as §2
Assay [9] relates to Aspergillus niger. Nature of the assay: Antifungal activity against Aspergillus niger NCIM 596 at 100 ug/disk after 48 hrs by agar disk diffusion method. To be noted: NCIM 596, 48 h, read-out: IZ. In outline: as §2
Assay [10] deals with Staphylococcus aureus. Description: Antibacterial activity against Staphylococcus aureus NCIM 5021 at 100 ug/disk after 24 hrs by agar disk diffusion method. As to conditions: NCIM 5021, 24 h, read-out: IZ. In outline:
as §1

For assay [11], the system named is Aspergillus niger. Nature of the assay: Antifungal activity against Aspergillus niger NCIM 596 at 200 ug/disk after 48 hrs by agar disk diffusion method. To be noted: NCIM 596, 48 h, read-out: IZ. In outline:
as §2

The test system of assay [12] is Proteus vulgaris. Description: Antibacterial activity against Proteus vulgaris NCIM 2027 at 200 ug/disk after 24 hrs by agar disk diffusion method. As to conditions: NCIM 2027, 24 h, read-out: IZ. In outline:
as §1

Assay [13] concerns Klebsiella pneumoniae. Nature of the assay: Antibacterial activity against Klebsiella pneumoniae NCIM 2957 at 200 ug/disk after 24 hrs by agar disk diffusion method. As to conditions: NCIM 2957, 24 h, read-out: IZ. In outline: as §1
Assay [14] has as its system Fusarium solani. Nature of the assay: Antifungal activity against Fusarium solani NCIM 1330 at 200 ug/disk after 48 hrs by agar disk diffusion method. As to conditions: NCIM 1330, 48 h, read-out: IZ. An outline of the steps: as §2
Assay [15] has as its system Radical scavenging activity. Description: Antioxidant activity assessed as DPPH free radical scavenging activity at 100 uM after 20 mins. In outline: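 DPPH scavenging: compound solutions were added to DPPH in dioxane/ethanol and kept at ambient temperature for 20 min. Absorbance was read at 517 nm. The test–control difference was expressed as percent DPPH radical scavenging.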
(In general: Loss of DPPH colour is used to gauge radical scavenging.)

For assay [16], the system named is Bacillus subtilis. Description: Antibacterial activity against Bacillus subtilis NCIM 2063 at 200 ug/disk after 24 hrs by agar disk diffusion method. As to conditions: NCIM 2063, 24 h, read-out: IZ. An outline of the steps:
as §1

A word on the inhibition: it is the relative decrease from the control value, in per cent. Regarding `NC1=NC(=O)N=C(N)C1C(CS(=O)(=O)c1ccc(Cl)cc1)S(=O)(=O)c1ccc(Cl)cc1` (stereo not drawn), the zone of inhibition at 200 µg/disc amounted to 24 mm in the assay with Staphylococcus aureus [1]; 23 mm with Curvularia lunata [3]; 19 mm in the assay on Aspergillus niger [11]; 19 mm with Proteus vulgaris [12]; 20 mm in the assay on Klebsiella pneumoniae [13]; 20 mm with Fusarium solani [14]. The zone of inhibition at 200 µg/disc in the assay with Bacillus subtilis [16] was determined as 25 mm. Besides, the zone of inhibition at 100 µg/disc with Proteus vulgaris [2] stood at 17 mm; with Klebsiella pneumoniae [4], 18 mm; in the assay on Bacillus subtilis [5] it was 23 mm; in the assay with Fusarium solani [7], 17 mm; with Curvularia lunata [8], 19 mm; in the assay with Aspergillus niger [9], 16 mm. Further, the zone of inhibition at 100 µg/disc in the assay with Staphylococcus aureus [10] stood at 22 mm. In addition, the values for the inhibition in assay [6] and in assay [15] were 35.9% and 35.8%, respectively.
Turning to `Cc1ccc(C(=O)CC(C(=O)c2ccc(C)cc2)C2C(=N)N(C)C(=O)N(C)C2=N)cc1` (stereo not drawn), the zone of inhibition at 200 µg/disc was determined as 12 mm in the assay with Staphylococcus aureus [1]; 16 mm with Curvularia lunata [3]; 12 mm with Aspergillus niger [11]; 9 mm in the assay with Proteus vulgaris [12]; 8 mm with Klebsiella pneumoniae [13]; 15 mm with Fusarium solani [14]. Besides, the zone of inhibition at 200 µg/disc in the assay with Bacillus subtilis [16] turned out to be 10 mm. In addition, the zone of inhibition at 100 µg/disc was 7 mm with Proteus vulgaris [2]; 7 mm in the assay with Klebsiella pneumoniae [4]; 9 mm with Bacillus subtilis [5]; 12 mm in the assay on Fusarium solani [7]; 14 mm in the assay on Curvularia lunata [8]; 10 mm in the assay on Aspergillus niger [9]. The zone of inhibition at 100 µg/disc in the assay with Staphylococcus aureus [10] came out at 10 mm. The results for the inhibition in [6] and in assay [15] were 20.3% and 21.7%, respectively.
With `Cc1ccc(C(=O)CC(C(=O)c2ccc(C)cc2)C2C(=N)ON=C2N)cc1` (stereo not drawn), the zone of inhibition at 200 µg/disc in the assay on Staphylococcus aureus [1] worked out at 25 mm; with Curvularia lunata [3], 33 mm; in the assay on Aspergillus niger [11], 27 mm; in the assay on Proteus vulgaris [12], 23 mm; in the assay with Klebsiella pneumoniae [13], 24 mm; in the assay with Fusarium solani [14] it was 34 mm. Further, the zone of inhibition at 200 µg/disc in the assay with Bacillus subtilis [16] came out at 28 mm. Further, the zone of inhibition at 100 µg/disc in the assay on Proteus vulgaris [2] worked out at 21 mm; in the assay with Klebsiella pneumoniae [4] it was 22 mm; with Bacillus subtilis [5], 26 mm; in the assay with Fusarium solani [7] it was 32 mm; in the assay with Curvularia lunata [8], 31 mm; in the assay on Aspergillus niger [9] it was 24 mm. Besides, in the assay with Staphylococcus aureus [10], the zone of inhibition at 100 µg/disc is 22 mm. Also, the values for the inhibition in assay [6] and in [15] were 54.3% and 58.1%, respectively.
As for `NC1=NC(=S)N=C(N)C1C(CS(=O)(=O)c1ccc(Cl)cc1)S(=O)(=O)c1ccc(Cl)cc1` (stereo not drawn), the zone of inhibition at 200 µg/disc in the assay on Staphylococcus aureus [1] was 27 mm; with Curvularia lunata [3], 28 mm; in the assay on Aspergillus niger [11] it was 23 mm; in the assay with Proteus vulgaris [12] it was 23 mm; with Klebsiella pneumoniae [13] it was 22 mm; in the assay on Fusarium solani [14], 25 mm. Also, the zone of inhibition at 200 µg/disc with Bacillus subtilis [16] was found to be 25 mm. The zone of inhibition at 100 µg/disc in the assay with Proteus vulgaris [2] amounted to 21 mm; in the assay on Klebsiella pneumoniae [4], 20 mm; in the assay with Bacillus subtilis [5], 23 mm; in the assay on Fusarium solani [7], 22 mm; with Curvularia lunata [8], 25 mm; in the assay on Aspergillus niger [9], 20 mm. In addition, in the assay with Staphylococcus aureus [10], the zone of inhibition at 100 µg/disc worked out at 25 mm. For the same molecule, the inhibition in [6] amounted to 48.5%; in assay [15], 47.9%.
For the molecule `N=C1ON=C(N)C1C(CC(=O)c1ccccc1)C(=O)c1ccccc1` (stereo not drawn), the zone of inhibition at 200 µg/disc in the assay on Staphylococcus aureus [1] was found to be 26 mm; with Curvularia lunata [3], 32 mm; with Aspergillus niger [11], 29 mm; in the assay on Proteus vulgaris [12], 24 mm; in the assay with Klebsiella pneumoniae [13] it was 25 mm; in the assay with Fusarium solani [14], 31 mm. The zone of inhibition at 200 µg/disc with Bacillus subtilis [16] is 27 mm. The zone of inhibition at 100 µg/disc with Proteus vulgaris [2] was 21 mm; in the assay on Klebsiella pneumoniae [4] it was 23 mm; in the assay on Bacillus subtilis [5], 24 mm; in the assay with Fusarium solani [7], 30 mm; in the assay with Curvularia lunata [8] it was 30 mm; in the assay on Aspergillus niger [9], 27 mm. Moreover, the zone of inhibition at 100 µg/disc with Staphylococcus aureus [10] turned out to be 23 mm. For the same molecule, the inhibition in assay [6] was 43.5%; in assay [15], 42.3%.
`Cc1ccc(S(=O)(=O)CC(C2C(N)=NN=C2N)S(=O)(=O)c2ccc(C)cc2)cc1` (stereo not drawn): the zone of inhibition at 200 µg/disc came to 29 mm in the assay with Staphylococcus aureus [1]; 33 mm with Curvularia lunata [3]; 31 mm in the assay with Aspergillus niger [11]; 25 mm in the assay on Proteus vulgaris [12]; 26 mm in the assay on Klebsiella pneumoniae [13]; 35 mm in the assay on Fusarium solani [14]. Moreover, the zone of inhibition at 200 µg/disc in the assay with Bacillus subtilis [16] was 28 mm. The zone of inhibition at 100 µg/disc was found to be 22 mm in the assay with Proteus vulgaris [2]; 23 mm with Klebsiella pneumoniae [4]; 26 mm in the assay on Bacillus subtilis [5]; 30 mm in the assay with Fusarium solani [7]; 31 mm in the assay with Curvularia lunata [8]; 28 mm in the assay with Aspergillus niger [9]. For the same molecule, the zone of inhibition at 100 µg/disc in the assay on Staphylococcus aureus [10] was determined as 27 mm. Further, the inhibition came out at 60.5% in assay [6] and 59.4% in assay [15].
For the molecule `N=C1ON=C(N)C1C(CS(=O)(=O)c1ccccc1)S(=O)(=O)c1ccccc1` (stereo not drawn), the zone of inhibition at 200 µg/disc with Staphylococcus aureus [1] was found to be 31 mm; with Curvularia lunata [3], 32 mm; with Aspergillus niger [11], 31 mm; with Proteus vulgaris [12] it was 28 mm; with Klebsiella pneumoniae [13], 29 mm; in the assay on Fusarium solani [14] it was 34 mm. For the same molecule, in the assay on Bacillus subtilis [16], the zone of inhibition at 200 µg/disc was 32 mm. The zone of inhibition at 100 µg/disc is 26 mm in the assay with Proteus vulgaris [2]; 26 mm in the assay with Klebsiella pneumoniae [4]; 30 mm with Bacillus subtilis [5]; 31 mm with Fusarium solani [7]; 29 mm in the assay with Curvularia lunata [8]; 28 mm in the assay on Aspergillus niger [9]. Also, the zone of inhibition at 100 µg/disc in the assay on Staphylococcus aureus [10] was found to be 29 mm. Moreover, the results for the inhibition in [6] and in assay [15] were 84.9% and 85.8%, respectively.
Consider `NC1=NN=C(N)C1C(CS(=O)(=O)c1ccccc1)S(=O)(=O)c1ccccc1` (stereo not drawn), for which the zone of inhibition at 200 µg/disc is 32 mm in the assay on Staphylococcus aureus [1]; 36 mm in the assay with Curvularia lunata [3]; 34 mm in the assay with Aspergillus niger [11]; 25 mm in the assay with Proteus vulgaris [12]; 30 mm in the assay with Klebsiella pneumoniae [13]; 37 mm in the assay with Fusarium solani [14]. In the assay on Bacillus subtilis [16], the zone of inhibition at 200 µg/disc is 33 mm. Further, the zone of inhibition at 100 µg/disc with Proteus vulgaris [2] is 24 mm; with Klebsiella pneumoniae [4], 28 mm; in the assay on Bacillus subtilis [5], 31 mm; with Fusarium solani [7], 34 mm; in the assay with Curvularia lunata [8], 33 mm; in the assay on Aspergillus niger [9], 31 mm. The zone of inhibition at 100 µg/disc in the assay on Staphylococcus aureus [10] stood at 30 mm. Also, the results for the inhibition in assay [6] and in assay [15] were 60% and 58.5%, respectively.
